Consider four compounds from ChEMBL document CHEMBL1150611, “Gaboroquinones A and B and 4'-O-demethylknipholone-4'-O-beta-D-glucopyranoside, phenylanthraquinones from the roots of Bulbine frutescens” (J Nat Prod, 2002).

Values after ≈ are worked out from the molar mass of the structure shown.

One experiment deals with L6. The experiment can be described thus: Cytotoxicity against rat L6 cells after 4 days. The class given is cell-based. Particulars: L6, 96 h. The method in brief: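 Mammalian-cell cytotoxicity was tested up to a highest concentration of 90 µg mL-1.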
The subject of another experiment is Trypanosoma cruzi. The experiment can be described thus: Trypanocidal activity against trypomastigotes of Trypanosoma cruzi Tulahuen C2C4 infected in rat L6 cells after 4 days. In kind it is functional, organism-based. Particulars: L6, 96 h.
Experiment [1] relates to Trypanosoma brucei rhodesiense. In words: Trypanocidal activity against Trypanosoma brucei rhodesiense STIB 900 after 72 hrs. The class given is functional, organism-based.
The test system of experiment [2] is Plasmodium falciparum. The experiment can be described thus: Antiplasmodial activity against multi drug-sensitive Plasmodium falciparum NF54 infected human erythrocytes after 48 hrs by [3H]hypoxanthine uptake. The class given is functional, organism-based. The method in brief: (§1)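 Top test concentration was 5.0 µg mL-1.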
In experiment [3] the test system is Plasmodium falciparum. The experiment can be described thus: Antiplasmodial activity against chloroquine and pyrimethamine-resistant Plasmodium falciparum K1 infected human erythrocytes after 48 hrs by [3H]hypoxanthine uptake. In kind it is functional, organism-based. The method in brief: as §1

For `COc1cc(O)c(-c2c(C)cc(O)c3c2C(=O)c2cccc(O)c2C3=O)c(O)c1C(C)=O` [KNIPHOLONE], the MIC against L6 came out at 33 µg/mL (≈ 76 µM). Further, the IC50 in the experiment on Trypanosoma cruzi was 7.6 µg/mL (≈ 17.5 µM); in experiment [1], 9.3 µg/mL (≈ 21.4 µM); in the experiment with Plasmodium falciparum [2] it was 0.91 µg/mL (≈ 2.09 µM); with Plasmodium falciparum [3], 0.67 µg/mL (≈ 1.54 µM).

Take `CC(=O)c1c(O[C@@H]2O[C@H](CO)[C@@H](O)[C@H](O)[C@H]2O)cc(O)c(-c2c(C)cc(O)c3c2C(=O)c2cccc(O)c2C3=O)c1O` [BULBINELONESIDE D]: the MIC against L6 was determined as 90 µg/mL (≈ 155 µM). For the same compound, the IC50 came to 6.8 µg/mL (≈ 11.7 µM) in the experiment with Trypanosoma cruzi, 0.7 µg/mL (≈ 1.2 µM) in experiment [1], 0.43 µg/mL (≈ 0.738 µM) with Plasmodium falciparum [2] and 0.41 µg/mL (≈ 0.704 µM) with Plasmodium falciparum [3].

For `COc1cc(O)c(-c2c(CO)cc(O)c3c2C(=O)c2cccc(O)c2C3=O)c(O)c1C(C)=O` [GABOROQUINONE B], in the experiment on L6, the MIC was over 90 µg/mL. In addition, the IC50 in the experiment with Trypanosoma cruzi was over 90 µg/mL; in experiment [1], 45.5 µg/mL (≈ 101 µM); in the experiment on Plasmodium falciparum [2] it was over 5 µg/mL; in the experiment with Plasmodium falciparum [3], over 5 µg/mL.

Take `COc1c(C(C)=O)c(O)cc(O)c1-c1c(CO)cc(O)c2c1C(=O)c1cccc(O)c1C2=O` [GABOROQUINONE A]: the MIC in the experiment on L6 was over 90 µg/mL. The IC50 in the experiment on Trypanosoma cruzi is 33.1 µg/mL (≈ 73.5 µM); in experiment [1], 5.1 µg/mL (≈ 11.3 µM); with Plasmodium falciparum [2], 4.2 µg/mL (≈ 9.33 µM); in the experiment on Plasmodium falciparum [3] it was 4.8 µg/mL (≈ 10.7 µM).

One may read the IC50 as the point on the concentration scale where inhibition reaches its midpoint. Lower therefore signals higher potency.
